Test results: ChEMBL document CHEMBL5370602, “Structure-Based Design of a Lead Compound Derived from Natural Schweinfurthins with Antitumor Properties That Target Oxysterol-Binding Protein” (J Med Chem, 2023)

Experiments:
[1] = Toxicity in immunodeficient nude mouse model xenografted with high alert medicated patient derived human GBM1 cells assessed as body weight change at 42 mg/kg,po QD for 5 days; type: organism-based; conditions: in vivo, 120 h, time 5 day
Method in brief: (§1)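 Female athymic nude mice bearing subcutaneous GBM1-HAM PDX fragments (20 mm³); treatment began day 11 post-implant at tumour volumes 75-196 mm³, 10 per group. Compound i.p. daily in cyclodextrin vehicle (17 days alone, 27 days in combination); temozolomide 42 mg/kg p.o. daily for 5 days in PBS/glucose/Tween 80. Calliper volumes three times weekly; body weight and clinical signs monitored.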

[2] = Toxicity in immunodeficient nude mouse model xenografted with high alert medicated patient derived human GBM1 cells assessed as clinical symptoms at 42 mg/kg,po QD for 5 days; type: organism-based; conditions: in vivo, 120 h, time 5 day; method in brief: as §1
[3] = Antitumor activity in high alert medicated patient derived human GBM1 cells xenografted in immunodeficient nude mouse model assessed as T/C ratio at 42 mg/kg,po QD for 5 days and measured from 9 to 11 days; conditions: time 5 day
[4] = Antitumor activity in high alert medicated patient derived human GBM1 cells xenografted in immunodeficient nude mouse model assessed as tumor growth inhibition at 42 mg/kg,po QD for 5 days and measured from 9 to 11 days; conditions: GBM1, 120 h
[5] = Antitumor activity in high alert medicated patient derived human GBM1 cells xenografted in immunodeficient nude mouse model assessed as change in tumor volume at 42 mg/kg,po QD for 5 days and measured after 11 days relative to control; conditions: time 5 day

With Cn1nnc2c(C(N)=O)ncn2c1=O [TEMOZOLOMIDE] the Activity [1] was “Non-Toxic”, the Activity [2] was “Non-Toxic” and the T/C [3] was 62.43%. It also gave a TGDI at 42 mg/kg [4] of 1.34% and an Activity [5] of 546.69%.
